# Runt-CBFb FRET = Runt domain-CBFb interaction inhibition; inhibition, % at 20 µM; actives 0.46% (n = 220,000); Cerulean-Runt/Venus-CBFb FRET ratio 530/480, 1 h; AID 1496;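 active = inhibition over about 50% at 20 µM in the single-dose screen, limit read from the data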;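 also: 0% = DMSO wells and 100% = excess unlabeled CBFb competitor control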
# Target sequence (Q01196 whole entry, looked up, the tested form may be a part): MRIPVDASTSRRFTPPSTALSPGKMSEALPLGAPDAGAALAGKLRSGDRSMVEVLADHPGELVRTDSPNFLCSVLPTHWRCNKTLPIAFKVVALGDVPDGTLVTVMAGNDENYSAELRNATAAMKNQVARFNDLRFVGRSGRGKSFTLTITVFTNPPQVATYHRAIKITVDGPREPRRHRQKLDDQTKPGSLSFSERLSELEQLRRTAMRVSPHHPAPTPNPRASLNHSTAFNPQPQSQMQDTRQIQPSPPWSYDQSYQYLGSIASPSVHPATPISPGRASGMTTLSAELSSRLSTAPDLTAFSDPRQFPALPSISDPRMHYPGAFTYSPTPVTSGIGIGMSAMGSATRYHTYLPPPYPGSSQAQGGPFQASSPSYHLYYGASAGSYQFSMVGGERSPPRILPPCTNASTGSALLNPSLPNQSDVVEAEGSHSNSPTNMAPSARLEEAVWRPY
# Target sequence (Q13951 whole entry, looked up, the tested form may be a part): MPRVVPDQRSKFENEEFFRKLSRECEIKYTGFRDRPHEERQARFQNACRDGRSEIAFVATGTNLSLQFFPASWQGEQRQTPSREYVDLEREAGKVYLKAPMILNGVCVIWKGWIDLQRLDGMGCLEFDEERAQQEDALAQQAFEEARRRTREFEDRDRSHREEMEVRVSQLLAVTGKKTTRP
#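 System: Cerulean-labeled Runt domain protein | Quantity: 100 nM of each labeled protein | Schedule: 1 h compound exposure, room temperature | Detection: Fluorescence energy transfer, 422 nm excitation, 530/480 nm emission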
# RanGTP-Imp inh = inhibitors of RanGTP-importin-beta interaction, primary screen, biochemical, FRET, CFP-Ran, YFP-importin-beta, homogeneous | actives 1.1% (n = 300,000) | inhibition, % (concentration not given with the values) | cell-free CFP-Ran/YFP-importin-beta FRET ratio;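 active = more than half of the replicate wells show a fall in the fluorescence ratio signal beyond about 16%, limit read from the data, passing the limit was not always enough; inconclusive = exactly half of the replicate wells pass the set limit; inactive = fewer than half of replicates pass the limit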;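 also: 0% = DMSO wells and 100% = Ran loaded with GDP instead of GTP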
# Runt-SMMHC FRET = Runt domain-CBFb-SMMHC interaction inhibition; Q01196+Q13951; Cerulean-Runt/Venus-CBFb-SMMHC FRET ratio 530/480, 1 h; inhibition, % at 20 µM; actives 0.74% (n = 220,000);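 active = mean inhibition across duplicate retests at 20 µM reaching about 50%, limit read from the data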;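 also: 0% = DMSO wells and 100% = wells with excess untagged CBFb-SMMHC; inhibitors lower the FRET ratio by blocking Runt binding to CBFb-SMMHC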
# TbHK1 inh = T. brucei hexokinase 1 inhibition | recombinant TbHK1, G6PDH-coupled NADH A340 | inhibition, % at 10 µM | actives 0.11% (n = 220,000) | AID 1430;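 active = inhibition of 50% or more in the single-dose primary screen; inactive = inhibition below 50%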
# Hck-Nef inh = inhibitors of human Hck kinase activated by Nef. P08631. Recombinant Hck-YEEI plus Nef, Z-Lyte FRET kinase assay. inhibition, % at 20 µM. actives 0.68% (n = 220,000);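 active = Hck-Nef kinase inhibition above about 50%, limit read from the data; inactive = inhibition below that limit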;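 also: 0% = DMSO with Hck plus Nef and 100% = Hck alone without Nef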
# * = called active by the depositor; ? = inconclusive; · = no result given; ! = a repeat was not active. Shown are actives, neighbours in structure and some others; about 1.9% of the full set was active somewhere.
SMILES,Runt-CBFb FRET,RanGTP-Imp inh,Runt-SMMHC FRET,TbHK1 inh,Hck-Nef inh
CCOC(=O)C1CCCCN1S(=O)(=O)c1ccc2c(c1)CC(C)N2C(=O)C1CCC1 (centres undefined),·,3,·,·,·
CCCn1c(=N)c(S(=O)(=O)c2ccccc2)cc2c(=O)n3cccc(C)c3nc21,·,145*,·,·,·
Cc1cccc2c(N)c3c(nc12)CCCC3 (tested in a mixture with another compound),2,·,-4,-13,21
Cc1ccc(S(=O)(=O)N[C@H](C(=O)Oc2ccc3c(C(F)(F)F)cc(=O)oc3c2)c2ccccc2)cc1,11,33*,78*,-9,-1
C=C[C@]1(C)C[C@@H](OC(=O)CSCCN(CC)CC)[C@]2(C)C(C)CC[C@]3(CCC(=O)[C@H]32)[C@@H](C)[C@@H]1O (some centres undefined),·,-3,·,·,·
Cc1ccc([N+](=O)[O-])cc1NCC(=O)NN,2,-1,0,1,-1
CC(C)c1ccc(NC2CCCN(C(=O)c3ccsc3)C2)cc1 (centres undefined),·,-1,·,·,·
COc1ccc(C(=O)/C=C2\Sc3ccccc3N2C)cc1,31,-1,56*,-10,31
Cc1ccc(OCCNC(=O)c2ccccc2F)cc1,·,1,·,·,·
O=c1oc2ccc3ccccc3c2cc1-c1nnc(-c2cccs2)o1,19,114*,58*,4,0
COc1cccc(CNC(=O)CCSCc2ccccc2F)c1,-1,8,5,0,5
CCc1ccc(C2=NN(c3ccc(S(N)(=O)=O)cc3)C(c3ccc(F)cc3)C2)cc1 (centres undefined),9,?,41,-15,74*
O=C(NC(NNc1ccc([N+](=O)[O-])cc1)(C(F)(F)F)C(F)(F)F)c1ccccc1Cl,-1,23*,-7,-14,-1
O=C(O)Cn1c(O)c(C=Nc2ccccc2)sc1=S,32,31*!,73*,0,0
COc1ccc(CCc2nnc(NS(C)(=O)=O)s2)cc1,·,27*,·,·,·
CCOC(=O)c1c(NC(=S)Nc2ccccc2)sc2c1CCN(CC)C2,61*,62*,152*,-1,4
O=CN(/C=C1\Sc2ccccc2C1=O)Cc1ccccc1,37,?,67*,-12,15
CC(C)Cn1nc(NC(=O)c2cccs2)c2cc3ccccc3nc21,34,64*,57*,-6,-74
Cn1c(=O)n(Cc2ccccc2F)c2ccccc21,2,40*,-1,2,5
Cc1cc(C)n2c(=S)[nH]nc2n1,11,1,59*,-14,-3
CC(C)CC1C(C#N)=C(N)SC(N)=C1C#N,6,41*,8,-4,1
CCOc1ccc(C2C3=C(CC(C)(C)CC3=O)N(CC(=O)O)C3=C2C(=O)CC(C)(C)C3)cc1OCC,·,3,·,·,·
CC1(C)CC(=O)C2=C(C1)N(CCN1CCOCC1)C1=C(C(=O)CC(C)(C)C1)C2c1cccc(Cl)c1,·,111*,-21,-14,44
N#Cc1cc2c(=O)n3ccccc3nc2n(CCCN2CCOCC2)c1=O,77*,95*,62*,-9,149*
N#CC1=C(N)SC(N)=C(C#N)C1c1ccc(C(F)(F)F)cc1,38,24*,41,-8,2
SMILES,Runt-CBFb FRET,RanGTP-Imp inh,Runt-SMMHC FRET,TbHK1 inh,Hck-Nef inh
CCC(=O)Oc1ccc2c(c1)OC1(OC(C)=O)OC(C)CC1=C2C (centres undefined),10,1,14,-40,157*
COc1ccc(S(=O)(=O)NC2CC(C)(C)NC(C)(C)C2)cc1C(C)C,1,0,-6,-1,5
CCN1CCN(c2nc3ccccc3nc2C(C#N)C(=O)OC2CCCCC2)CC1 (centres undefined),18,·,38,0,0
CC(C)(C)NC(=O)CSc1nnc(C2CC2)n1-c1ccccc1,-1,52*,2,1,23
CCOC(=O)C1CCN(C(=O)Cn2ncc3c([nH]c4ccccc43)c2=O)CC1,·,-2,·,·,·
Brc1ccc(-c2cn3nc4c(nc3n2)CCCC4)cc1,4,61*,-6,-8,2
CNC(=O)c1c(NC(=O)c2ccc(S(=O)(=O)N3CCCc4ccccc43)cc2)sc2c1CCN(C)C2,-262,28*,-48,-19,31
COc1ccc(Cn2c(/C=C/c3ccccc3)nc3ccccc32)cc1,0,28*,-4,-12,3
N/C(Cc1nc2ccccc2s1)=N\O,4,85*,5,-2,-13
O=C(O)C1Nc2c(O)cc(Cl)c([N+](=O)[O-])c2C2C=CCC12 (centres undefined),19,-9,40,41,70*
CCn1c(SCc2nc(-c3ccccc3)no2)nnc1-c1ccco1,-1,-1,0,5,1
O=C(CSc1nnc(CNC(=O)c2ccco2)o1)Nc1ccccc1F,·,0,·,·,·
C/C(CC(=O)Nc1ccc(F)cc1F)=N\NC(=O)C(=O)N1CCCCC1,·,-1,·,·,·
O=C(Cc1ccc(S(=O)(=O)N2CCOCC2)s1)Nc1ccccc1N1CCCC1,·,19*,·,·,·
COc1ccc2c(c1)c(C(=O)CN1CCN(C(=O)c3ccco3)CC1)c(C)n2C,-3,19*,-38,-16,2
CCN(CCO)c1nc(N2CCCCC2)c2cnn(C)c2n1,·,-1,·,·,·
Cc1ccc(C(=O)NCCn2c(N)c(C#N)c3nc4ccccc4nc32)cc1,98*,58*,79*,-2,15
Cc1sc(NC(=O)COc2ccccc2)c(C#N)c1-c1ccccc1,1,1,0,35,1
NNc1nc(-c2ccccc2)nc(-c2ccccc2)c1Br,·,1,·,·,·
O=C(Nc1nc2ccc(S(=O)(=O)N3CCCCC3)cc2s1)c1ccncc1,0,-1,-10,-36,1
CCS(=O)(=O)Nc1cc(-c2nc3cccnc3s2)ccc1C,4,2,-7,-12,1
CCOCCCNC(=O)c1ccc(-n2c(=S)[nH]c3ccccc3c2=O)cc1,-2,-1,0,2,25
Nc1nnc(-c2cc3c(ccc4ccccc43)oc2=O)s1,20,·,92*,-10,6
CC(=O)Nc1ccc(/C=C2\Sc3ccccc3C2=O)cc1,-4,4,-3,5,11
OCc1cccc[n+]1CCc1ccccc1,·,6,·,·,·

# Screens deposited in PubChem by several laboratories.
